Test system: MS2 coat protein
Test: apparent Kd, MS2 coat protein; higher = weaker binding; RNA-MaP array; FMN 200 µM where present
Method in brief: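 Binding was read on Illumina sequencing-chip clusters where stalled E. coli RNA polymerase had transcribed each design. A titration of SNAP-549-labelled MS2 coat protein began at 0.7 or 1.5 nM and doubled to 3 µM, once without ligand and once with constant ligand, in 100 mM Tris-HCl pH 7.5, 80 mM KCl, 4 mM MgCl2, BSA, DTT, yeast tRNA and Tween-20. The apparent Kd is the median of filtered per-cluster binding-curve fits, based on green signal normalised to red-channel RNA signal and control-cluster median Fmax.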

[1] = designed as: ON switch for flavin mononucleotide, no ligand
[2] = ligand present: flavin mononucleotide, designed as: ON switch for flavin mononucleotide
[3] = designed as: OFF switch for flavin mononucleotide, no ligand
[4] = ligand present: flavin mononucleotide, designed as: OFF switch for flavin mononucleotide

| Sequence | apparent Kd [1] [nM] | apparent Kd [2] [nM] | apparent Kd [3] [nM] | apparent Kd [4] [nM] |
| --- | --- | --- | --- | --- |
| GACAUGGUCUAGAAGGGCUAUCUAUUUAAGUACGAUUUAGAACAGCAUAGCAGGAUAUGGCUAACAUGAGGAUCACCCAUGUUC | 40.5 | 18.7 | – | – |
| GACCGCGAGGAAGGAUAUGGAGCCUUAUUGGCUCCAGAAGGUCCAUAAAGGACAUGAGGAUCACCCAUGUGGUGAGAAGCGGUC | 2070 | 179 | – | – |
| GACGGACAUGAGGAUCACCCAUGUAGGUUGGCCACAGGAUAUGCAAAACGGCCUGCCGCGGCAGAAGGGUGAGCCC | 39.1 | 43.7 | – | – |
| GACGUACAUGAGGAUCACCCAUGUACAAACGUACAAGGAUAUGUGUGGAAACCGUACUAUACAGAAGGUGUUUGUC | 14.3 | 14.1 | – | – |
| GACGUACAUGAGGAUCACCCAUGUACAGACGUACAAGGAUAUGUGUGGAAACCGUACUAUACAGAAGGUGUUUGUC | 15.7 | 15 | – | – |
| GACUGAUUACAGAAGGUGUUUGACAUGAGGAUCACCCAUGUGUUAUUCAGUUUCAUUGAAUUUAACAAGGAUAUGUAUAUAUCA | 220 | 101 | – | – |
| GACUUCUCUGAGGAUAUUGCAUCAUACGAUAAAUAAGAAGGCAGAACAUGAGGAUCACCCAUGUGGGCUCCAAG | – | – | 54.7 | 256 |
| GACUUGCGCACAGGAUAUCCACGGAGCGGACGUGGAGAAGGGUGACAUGAGGAUCACCCAUGUACGUAAGUCUGGAUCACUCCC | 108 | 33.1 | – | – |
| GACUUGGCUACAUGAGGAUCACCCAUGUUUGACUGGAUCGAUUAGGAUAUAGUGAUAUGCAACAAUUAGAAGGGAUGUUUACGG | 52.9 | 42.2 | – | – |
| GACUUGGCUACAUGAGGAUCACCCAUGUUUGACUGGAUCGAUUAGGAUAUAGUGAUUUGCAACAAUUAGAAGGGAUGUUUACGG | 23 | 28.8 | – | – |
| GACUUGUAAGGAUAUCGUGCAAGUUUCAAAAGAGGCUUGUGCGAGAAGGUACAUGAGGAUCACCCAUGUAGGUU | – | – | 27 | 56.6 |
| GACUUGUAUGAGAAGGGACAUGGACUAGAUGUGACAUGAGGAUCACCCAUGUCAGGAUAUCAAGCGACCCGUAGCCGAUAGGCG | – | – | 10.5 | 46 |
| GAGAAGAAGUUAGGAUAUUGGAUAGGGACGGAAUAAGAAGGAGCAAGACAUGAGGAUCACCCAUGUGUAGAAGAAGAGAUCCUC | – | – | 520 | 384 |
| GAGAAGUCAGGAUAUGCAUGGCGGGACUUGCGUCGUGGCGUGCAGAAGGGACAUGAGGAUCACCCAUGUAAAGC | – | – | 45.4 | 39.5 |
| GAGAGCCGAGGAUAUACAUGAGGAUCACCCAUGUAAAAAAAAAAAAAAAAAAAAUCAUGUAGAAGGCGGCUUUC | – | – | 122 | 89.8 |
| GAGAUGUGAGGAUAUCUAGACCGCGAAAGAGCCGCGGUCCGAGAGAAGGCACAUGAGGAUCACCCAUGUGAUGA | – | – | 46.9 | 119 |
| GAGCAGGUAAUAAAGUAGAAAUACAUGAGGAUCACCCAUGUAUAGGAUAUCGUCAGGAAUACUGACGAGAAGGAUACAUCCUGC | – | – | 14.2 | 18.1 |
| GAGCGGGAAACAUGAGGAUCACCCAUGUAAAAAAUCCUCAAGUAGGAUAUGCGAAAAAAAAAAAAGCAGAAGGGCUACCCGGUC | – | – | 58.3 | 72.7 |
| GAGCUAUGAGGAUAUGCAUAUAUACGGAUUCGUGUAGUACUACAUGAGGAUCACCCAUGUAGAAGGCGUGGCUG | – | – | 13.4 | 16.7 |
| GAGCUCAAGCAGAAGGCCAUAUGUCAAUCGACAUGAGGAUCACCCAUGUAUGAGCUCGGCGUCGUGGAGGAUAUGCAGGCUCUA | 351 | 17.6 | – | – |
| GAGCUCGAUGAGAAGGGUUACAUGAGGAUCACCCAUGUCGACCUUGGCGUAACAGGAUAUCACCGGGCUCAGUGCGUUGACCCA | – | – | 27.1 | 121 |
| GAGCUGUGAGGAUAUACAUGAGGAUCACCCAUGUUAAGGAAGUGGUGUAUAUUUUAGUGUAGAAGGCACUUAUU | – | – | 121 | 439 |
| GAGCUUGAUGAGAAGGGUUACAUGAGGAUCACCCAUGUCGACCUUGGCGUAACAGGAUAUCAUCGGGCUCUGUGCGUUGACACA | – | – | 27 | 121 |
| GAGGAGCAAGGAUAUACGAGGAUAUGGAAGGUUGGAGAGUGACAUGAGGAUCACCCAUGUAGAAGGUGCGAGGG | – | – | 53.7 | 49.2 |
| GAGGAGCAAGGAUAUACGAGGAUAUGGUAGGUUGGAGAGUGACAUGAGGAUCACCCAUGUAGAAGGUGCGAGGG | – | – | 66.7 | 55.9 |
| GAGGCACAUGAGGAUCACCCAUGUGGGUAGAACAUAGGAUAUCACCAACAAAUUACCCGGUGAGAAGGAUGAUGCC | 234 | 57.4 | – | – |
| GAGGUACGAGGAUAUACAUAGAUACAGACACAUGUUCAAGUACAUGAGGAUCACCCAUGUAGAAGGCGUAUAUC | – | – | 30.1 | 44.9 |
| GAGUAGAUCCGAGGAUAUACAAUCCGGAAACGGUACAUGAGGAUCACCCAUGUAGAAGGCGGAUCUACAGGUACUAAAGUACCG | – | – | 5.99 | 9.24 |

| Sequence | apparent Kd [1] [nM] | apparent Kd [2] [nM] | apparent Kd [3] [nM] | apparent Kd [4] [nM] |
| --- | --- | --- | --- | --- |
| GAGUAGUUGGGAGGAUAUCGAUUGUUAUAGAAUCGAGAAGGUUCUAACAUGAGGAUCACCCAUGUAGGACUAUUCCUGUGUAUC | 71.8 | 65.4 | – | – |
| GAGUGACACCAGAAGGGCCAGGAAAGAACCCUGGUAGGAUAUGGAGCGCCCUCGUAACGACCGACAUGAGGAUCACCCAUGUCC | 193 | 34.7 | – | – |
| GAGUGACAUGAGGAUCACCCAUGUGAGGAUAUCGGACGGACCUAGUUAGCUUCCGCCGCGAGAAGGCACAUCGG | – | – | 121 | 45.8 |
| GAGUGCUGAGGAUAUACAUGAGGAUCACCCAUGUGCUUCAACUAGGAGACUAGUAUUGGUAGAAGGCAGUACUC | – | – | 16.5 | 104 |
| GAGUGGUGGAGAGGAUAUACAUUGUUAUUCACUGUAGAAGGUUCUAACAUGAGGAUCACCCAUGUAGGACUAUUCCUGUGUUUU | 13.4 | 10.4 | – | – |
| GAGUUUACGUUUGACACUUAGCGAGAGGAUAUGGAAAACAAGACAUGAGGAUCACCCAUGUACUAUCAGAAGGCUCGAGUACGA | 8.92 | 5.69 | – | – |
| GAUAAACAUGAGGAUCACCCAUGUCAGGAUAUGCGCUAGCUAGCUAGCUAGCUAGCUAGCAGAAGGGACACUAC | – | – | 19.5 | 35 |
| GAUAAGCUAGGAUAUACAUAUUAUUUAAUAUCCUCAUUAAUACAUGAGGAUCACCCAUGUAGAAGGAGCAAUAG | – | – | 127 | 272 |
| GAUAAGGGAGGAUAUACGGAACGGUUUAUGCUCAGUGAGGCACAUGAGGAUCACCCAUGUAGAAGGCCCGACAG | – | – | 28.2 | 120 |
| GAUAGGACAGAGAAGGUACGUGCUAGAGAUACUAGCAAAAUACCUCAACAUGAGGAUCACCCAUGUAAGGAUAUCUGUCCUAUC | – | – | 5.7 | 6.19 |
| GAUCCACAUGAGGAUCACCCAUGUGAGGAUAUGAUACUAUGUACUUCGGUACAUAGUAUCAGAAGGCACAGGUC | – | – | 51.4 | 160 |
| GAUUAACAUGAGGAUCACCCAUGUGAGGAUAUGAACUUGCCCACUUUCCCUUUAGAGUUUAGAAGGCGCAUUCU | – | – | 29.8 | 30.6 |
| GAUUAGCUUGGAGGAUAUGGUACGGGCAGCUAACCAGAAGGCCAAGAACAUGAGGAUCACCCAUGUGCCGUUGGCCAUGGGAGG | – | – | 37.1 | 13.2 |
| GCACAUGAUACAGGAUAUGUAUUGGAAUUUAUAAUGAGUUAUAUAAUAUUUACAGAAGGGUAUACAUGAGGAUCACCCAUGUGC | – | – | 30.7 | 23 |
| GCACAUGAUACAGGAUAUGUAUUGGUAUUUAUAUACAGUUAUAUAAUAUUUACAGAAGGGUAUACAUGAGGAUCACCCAUGUGC | – | – | 81.3 | 41.7 |
| GCACAUGGCAUAGGAUAUAGAACGAUAGUUGAAAUAGAUUGUUGGAAUUUACUAGAAGGAUGAGACAUGAGGAUCACCCAUGUA | 34.9 | 28.6 | – | – |
| GCACAUUUGUAAGGAUAUACAACAUGAGGAUCACCCAUGUGAUUGAAUUUAGUAGAAGGUACAGAAAUGAGUAUCACUUUUGUA | 16.8 | 10.9 | – | – |
| GCACGACAUGUAGGAUAUCGAGCGCCGAGCGCUCGAGAAGGACAUGAGGAUCACCCAUGUAUUCCGAGUGAGUCAGGUCGUGCA | – | – | 17.5 | 23.4 |
| GCACGGCAUGUAGGAUAUCGAGCGCCGGGCGCUCGAGAAGGACAUGAGGAUCACCCAUGUGCUCACAGUGAGUGAGUGCUGUGC | – | – | 19.6 | 37.4 |
| GCACGGUAUGUAGGAUAUGCAUAGCAUUGCUAUGCAGAAGGACAUGAGGAUCACCCAUGUAUGUAUUCCAUACUAAUCCCGUGG | – | – | 5.38 | 5.72 |
| GCACGUGGACAGAAGGCGACAUGAGGAUCACCCAUGUUGGCUCGGGUAUGACCAAUCCGCAUGAUCGAGGAUAUGUCUGCGGGC | – | – | 264 | 15.9 |
| GCACUGGAUGUAGGAUAUCAGGACGAUAAGUCCUGAGAAGGACAUGAGGAUCACCCAUGUAAACCUCACCAGUGCUAUAAUAUA | – | – | 15.5 | 21.1 |
| GCACUGGAUGUAGGAUAUCAGGACGAUAAGUCCUGAGAAGGACAUGAGGAUCACCCAUGUAACUCAAACCAGUGCUAUAAUAUA | – | – | 16.2 | 27.2 |
| GCACUGGAUGUAGGAUAUCAGGACGAUAAGUCCUGAGAAGGACAUGAGGAUCACCCAUGUCUCAAGAAACCAGUGCAUAAUAUA | – | – | 13 | 15.9 |
| GCACUGGAUGUAGGAUAUCAGGACGAUAAGUCCUGAGAAGGACAUGAGGAUCACCCAUGUGAAUAAACCAGUGCAAAUAAUAUA | – | – | 12.5 | 32.3 |
| GCACUGGAUGUAGGAUAUCAGGACGAUAAGUCCUGAGAAGGACAUGAGGAUCACCCAUGUGCUUAAACCAGUGCAUAUAAUAUA | – | – | 12.2 | 18.4 |
| GCACUUAGAGUUGAACCGUUUCGAACAUGAGGAUCACCCAUGUAGGAUAUGCUAAUAGUAUUGAAGCAGAAGGACAAUAAGUGC | – | – | 6.43 | 6.05 |
